In ChEMBL document CHEMBL1687868, “Bioactive compounds from the fern Lepisorus contortus” (J Nat Prod, 2011):
The source made the active and inactive calls. No cut-off for these calls is given here.

Assays:
RAW264.7 = experiment: Inhibition of NO production in mouse RAW264.7 cells at 20 ug/ml after 30 mins by Griess assay; type: functional, cell-based; conditions: in the assay text read “after 24 hrs” for “after 30 mins”
Summary of the method: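 RAW 264.7 cells plated for 24 h. Compound in phenol red-free DMEM added 30 min before LPS (1 µg/mL), then 24 h incubation. Nitrite measured with Griess reagent (1% sulfanilamide, 0.1% N-(1-naphthyl)ethylenediamine in 2.5% H3PO4) at 540 nm, against an NaNO2 standard curve.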

[1] = target: T1, Prostaglandin G/H synthase 1 (Ovis aries) (UniProt P05979); experiment: Inhibition of ovine COX1 assessed as PGE2 formation at 10 ug/ml by LC-MS-MS analysis
T1 sequence (whole entry): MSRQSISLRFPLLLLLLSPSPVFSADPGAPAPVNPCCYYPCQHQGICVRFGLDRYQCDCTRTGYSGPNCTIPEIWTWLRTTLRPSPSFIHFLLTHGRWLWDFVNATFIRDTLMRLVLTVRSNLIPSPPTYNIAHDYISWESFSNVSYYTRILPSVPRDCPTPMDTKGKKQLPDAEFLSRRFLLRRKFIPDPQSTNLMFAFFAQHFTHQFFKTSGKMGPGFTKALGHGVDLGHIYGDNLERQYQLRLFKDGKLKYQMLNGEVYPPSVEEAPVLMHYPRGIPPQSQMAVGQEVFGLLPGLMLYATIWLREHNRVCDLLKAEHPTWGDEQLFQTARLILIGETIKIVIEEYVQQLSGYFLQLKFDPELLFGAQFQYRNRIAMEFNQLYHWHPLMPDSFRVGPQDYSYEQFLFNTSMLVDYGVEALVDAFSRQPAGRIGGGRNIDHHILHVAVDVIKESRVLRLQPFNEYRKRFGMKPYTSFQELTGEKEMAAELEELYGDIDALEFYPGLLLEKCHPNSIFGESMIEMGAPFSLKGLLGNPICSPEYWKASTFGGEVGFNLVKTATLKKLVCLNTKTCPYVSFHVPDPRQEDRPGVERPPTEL
Summary of the method: (§1)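 COX-1 (ovine) or COX-2 (human), 0.2 µg, activated in Tris-HCl pH 8.0 with hematin (1 µM final) and L-epinephrine (2 mM final). Test solution preincubated 10 min at 37 °C. Reaction started with arachidonic acid (5 µM final), stopped with HCl after 2 min. d4-PGE2 added as internal standard and PGE2 extracted with […] for LC-MS.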

[2] = target: T2, Prostaglandin G/H synthase 2 (Homo sapiens) (UniProt P35354); experiment: Inhibition of human COX2 assessed as PGE2 formation at 10 ug/ml by LC-MS-MS analysis; summary of the method: as §1
T2 sequence (whole entry): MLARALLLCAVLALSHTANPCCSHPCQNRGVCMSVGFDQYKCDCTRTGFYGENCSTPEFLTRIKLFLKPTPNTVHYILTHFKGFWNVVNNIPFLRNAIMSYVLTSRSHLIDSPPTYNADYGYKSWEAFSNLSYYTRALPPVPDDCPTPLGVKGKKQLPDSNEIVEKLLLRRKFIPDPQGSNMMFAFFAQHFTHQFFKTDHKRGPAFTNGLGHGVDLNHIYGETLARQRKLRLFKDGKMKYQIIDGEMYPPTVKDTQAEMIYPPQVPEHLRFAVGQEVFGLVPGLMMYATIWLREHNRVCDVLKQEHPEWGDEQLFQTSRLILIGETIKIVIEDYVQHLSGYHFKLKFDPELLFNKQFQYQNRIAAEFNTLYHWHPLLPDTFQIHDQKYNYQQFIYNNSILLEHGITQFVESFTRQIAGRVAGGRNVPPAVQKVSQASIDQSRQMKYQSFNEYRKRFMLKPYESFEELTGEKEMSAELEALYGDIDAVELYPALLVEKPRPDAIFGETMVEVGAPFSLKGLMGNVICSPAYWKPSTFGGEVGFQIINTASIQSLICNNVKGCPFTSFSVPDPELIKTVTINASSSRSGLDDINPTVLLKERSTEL

[3] = Cytotoxicity against mouse Hepa-1c1c7 cells assessed as cell growth inhibition at 20 ug/ml after 72 hrs by sulforhodamine B assay; type: cell-based; conditions: hepa-1c1c7, 72 h
Summary of the method: (§2)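 Cells held in medium with 10% heat-inactivated FBS and penicillin/streptomycin/amphotericin B (Hepa1c1c7 in α-MEM; MCF-7 in MEME plus 10 mg/L insulin). Samples added in triplicate, 37 °C, 5% CO2, 72 h. Cells fixed with cold 20% TCA at 4 °C for 30 min, stained with 0.4% sulforhodamine B, dye dissolved in 10 mM Tris pH 10, OD read at 515 nm. Growth given as % of 10% aqueous DMSO control.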

MCF7 = experiment: Cytotoxicity against human MCF7 cells assessed as cell growth inhibition at 20 ug/ml after 72 hrs by sulforhodamine B assay; type: functional, cell-based; summary of the method: as §2
[4] = Inhibition of TNF-alpha-induced NFkappaB activation in human HEK293 cells after 6 hrs by luciferase reporter gene assay; type: cell-based; conditions: HEK293, 6 h
Aromatase = target: T3, Aromatase (Homo sapiens, UniProt P11511); experiment: Inhibition of aromatase preincubated with 2.6 mM NADP+ for 10 mins before substrate addition measured after 30 mins by fluorescence assay
T3 sequence (P11511 whole entry): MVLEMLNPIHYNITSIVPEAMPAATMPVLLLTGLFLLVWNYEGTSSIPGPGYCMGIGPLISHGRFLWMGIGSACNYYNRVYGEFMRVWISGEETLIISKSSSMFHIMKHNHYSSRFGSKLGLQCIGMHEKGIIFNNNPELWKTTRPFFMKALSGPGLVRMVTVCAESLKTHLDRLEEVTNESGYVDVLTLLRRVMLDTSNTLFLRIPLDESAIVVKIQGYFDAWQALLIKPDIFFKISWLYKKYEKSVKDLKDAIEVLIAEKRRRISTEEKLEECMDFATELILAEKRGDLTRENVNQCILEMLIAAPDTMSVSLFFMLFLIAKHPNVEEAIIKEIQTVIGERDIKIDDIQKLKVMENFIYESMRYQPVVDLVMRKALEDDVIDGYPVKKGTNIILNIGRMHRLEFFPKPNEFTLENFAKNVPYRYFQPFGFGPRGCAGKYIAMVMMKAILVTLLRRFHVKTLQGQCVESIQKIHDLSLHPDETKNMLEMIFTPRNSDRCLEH
Summary of the method: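 Compounds preincubated 10 min at 37 °C with NADPH-regenerating system (2.6 mM NADP+, 7.6 mM glucose 6-phosphate, G6PDH, MgCl2, albumin; 50 mM K phosphate pH 7.4). CYP19 with 0.4 µM dibenzylfluorescein then added for 30 min at 37 °C. Stopped with 2 N NaOH and held a further 2 h at 37 °C. Fluorescence read at ex 485/em 530. Five concentrations; three independent experiments in duplicate.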

Row | Structure (SMILES) | inhibition (RAW264.7) | inhibition [1] | inhibition [2] | Activity [3] | Activity (MCF7) | IC50 [4] [µM] | IC50 (Aromatase) [µM]
1 | COc1c(-c2ccc(O)cc2)oc2cc(O[C@@H]3O[C@H](CO[C@@H]4O[C@@H](CO)[C@H](O)[C@H]4O)[C@@H](O)[C@H](O)[C@H]3O)cc(O)c2c1=O | inactive | inactive | inactive | Non-toxic | Not toxic | – | –
2 | Cc1ccc(S(=O)(=O)N[C@@H](Cc2ccccc2)C(=O)CCl)cc1 [TPCK] | – | – | – | – | – | 3.76 | –
3 | O=C(/C=C/c1ccc(O)c(O)c1)OC[C@H]1O[C@@H](OCCc2ccc(O)c(O)c2)[C@H](O)[C@@H](O)[C@@H]1O [CALCEOLARIOSIDE B] | inactive | inactive | inactive | Non-toxic | Not toxic | – | 35.3
4 | O=c1ccn([C@@H]2O[C@H](CO)[C@@H](O)[C@@H]2O)c(=O)[nH]1 [ARAURIDINE] | inactive | inactive | inactive | Non-toxic | Not toxic | – | –
5 | O=C(/C=C/c1ccc(O)c(O)c1)OC[C@H]1O[C@@H](OCCc2ccc(O)c(O)c2)[C@H](O[C@@H]2OC[C@](O)(CO)[C@H]2O)[C@@H](O)[C@@H]1O | inactive | inactive | inactive | Non-toxic | Not toxic | – | 32.3
6 | COc1c(-c2ccc(O)c(O)c2)oc2cc(O[C@@H]3O[C@H](CO)[C@@H](O)[C@H](O)[C@H]3O)cc(O)c2c1=O [TRANSILIN] | inactive | inactive | inactive | Non-toxic | Not toxic | – | –
7 | OC[C@H]1O[C@@H](OCCc2ccc(O)c(O)c2)[C@H](O)[C@@H](O)[C@@H]1O | inactive | inactive | inactive | Non-toxic | Not toxic | – | –
8 | COc1c(-c2ccc(O)cc2)oc2cc(O[C@@H]3O[C@H](CO[C@@H]4O[C@@H](C)[C@H](O)[C@@H](O)[C@H]4O)[C@@H](O)[C@H](O)[C@H]3O)cc(O)c2c1=O | inactive | inactive | inactive | Non-toxic | Not toxic | – | –
9 | O=C(/C=C/c1ccc(O)c(O)c1)O[C@H]1[C@H](O)[C@@H](O[C@@H]2OC[C@](O)(CO)[C@H]2O)[C@H](OCCc2ccc(O)cc2)O[C@@H]1CO | inactive | inactive | inactive | Non-toxic | Not toxic | – | 30.7
10 | O=c1c(O[C@@H]2O[C@H](CO)[C@@H](O)[C@H](O)[C@H]2O)c(-c2ccc(O)c(O)c2)oc2cc(O)cc(O)c12 [ISOQUERCETIN] | inactive | inactive | inactive | Non-toxic | Not toxic | – | –
11 | COc1cc([C@@H](O)[C@@H](CO)Oc2ccc(/C=C/CO)cc2OC)ccc1O (relative stereo) | inactive | inactive | inactive | Non-toxic | Not toxic | – | –
12 | O=C(/C=C/c1ccc(O)c(O)c1)O[C@H]1[C@H](O)[C@@H](O[C@@H]2OC[C@](O)(CO)[C@H]2O)[C@H](OCCc2ccc(O)c(O)c2)O[C@@H]1CO [FUCATOSIDE A] | inactive | inactive | inactive | Non-toxic | Not toxic | – | –
13 | O=C(/C=C/c1ccc(O)c(O)c1)O[C@H]1[C@H](O)[C@@H](CO)O[C@@H](OCCc2ccc(O)c(O)c2)[C@@H]1O[C@@H]1OC[C@](O)(CO)[C@H]1O | inactive | inactive | inactive | Non-toxic | Not toxic | – | 26.8
14 | O=C(/C=C/c1ccc(O)c(O)c1)O[C@H]1[C@H](O)[C@@H](CO)O[C@@H](OCCc2ccc(O)cc2)[C@@H]1O[C@@H]1OC[C@](O)(CO)[C@H]1O | inactive | inactive | inactive | Non-toxic | Not toxic | – | –
15 | COc1c(-c2ccc(O)cc2)oc2cc(O[C@@H]3O[C@H](CO)[C@@H](O)[C@H](O)[C@H]3O)cc(O)c2c1=O | inactive | inactive | inactive | Non-toxic | Not toxic | – | –
16 | COc1c(-c2ccc(O)c(O)c2)oc2cc(O[C@@H]3O[C@H](CO[C@@H]4O[C@@H](C)[C@H](O)[C@@H](O)[C@H]4O)[C@@H](O)[C@H](O)[C@H]3O)cc(O)c2c1=O | inactive | inactive | inactive | Non-toxic | Not toxic | – | –
